From article PMC8828683 (Stem Cell Reports, 2022)

Experiments:
Type in all cases: cell-based, human
[1] = tested on: NTERA-2 ECC; assay: Cells with <2N DNA by FACS of permeabilized cells stained with PI; settings: Homo sapiens, NTERA2, read-out: IC50 DNA (50% of cells with <2N DNA)
Outline: (§1)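 Cells were exposed to a range of test compound concentrations alongside vehicle (DMSO) controls. They were then permeabilized, stained with propidium iodide, and DNA content was read by flow cytometry. IC50 is the concentration at which 50% of cells hold <2N DNA, from 3 independent repetitions with SEM. Line averages and differentiated/pluripotent ratios are derived from these IC50s. NTERA-2 was also run as a time course at 5 μM, normalized to vehicle at each time point.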

[2] = tested on: HFF-1 normal skin fibroblast; assay: as above; settings: Homo sapiens, HFF-1, read-out: IC50 DNA (50% of cells with <2N DNA)
Outline: as §1

[3] = tested on: NTERA-2 ECC; assay: Live cells / PCD by FACS of nonpermeabilized cells stained with annexin-V and PI
Outline: (§2)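 Cells were seeded so that vehicle wells stayed subconfluent, then treated with a range of test compound concentrations for 4 days. Without permeabilization, they were stained with annexin-V-FITC and propidium iodide and analysed by flow cytometry. Double-negative cells (Q3) were scored as live and Q1+Q2 as programmed death. Vehicle was set to 100% viable and 0% dead. Results are the mean of three independent assays with SEM; group averages and ratios are derived from the IC50s.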

[4] = tested on: HFF-1 normal skin fibroblast; assay: as above; settings: Homo sapiens, HFF-1, read-out: IC50 Live Cells
Outline: as §2

## Cc1cccc(/C=N/Nc2cc(N3CCOCC3)nc(OCCc3ccccn3)n2)c1 [Apilimod]
[1]
  IC50: 400 nM
[2]
  IC50: > 10000 nM
[3]; Homo sapiens, NTERA2, 96 h, read-out: IC50 Live Cells
  IC50: 200 nM
[3]; NTERA-2 cells
  Effectiveness relative to WX8: about 10 times
[4]
  IC50: > 10000 nM
